Measurements reported in ChEMBL document CHEMBL3407447, “Probing the molecular and structural elements of ligands binding to the active site versus an allosteric pocket of the human farnesyl pyrophosphate synthase” (Bioorg Med Chem Lett, 2015).
Calls of active or inactive are those of the source. The rule behind the calls is not given here.

Tests used:
[1] = target: T1, Farnesyl pyrophosphate synthase (Homo sapiens, UniProt P14324); test: Inhibition of human FPPS
T1 sequence (P14324 whole entry): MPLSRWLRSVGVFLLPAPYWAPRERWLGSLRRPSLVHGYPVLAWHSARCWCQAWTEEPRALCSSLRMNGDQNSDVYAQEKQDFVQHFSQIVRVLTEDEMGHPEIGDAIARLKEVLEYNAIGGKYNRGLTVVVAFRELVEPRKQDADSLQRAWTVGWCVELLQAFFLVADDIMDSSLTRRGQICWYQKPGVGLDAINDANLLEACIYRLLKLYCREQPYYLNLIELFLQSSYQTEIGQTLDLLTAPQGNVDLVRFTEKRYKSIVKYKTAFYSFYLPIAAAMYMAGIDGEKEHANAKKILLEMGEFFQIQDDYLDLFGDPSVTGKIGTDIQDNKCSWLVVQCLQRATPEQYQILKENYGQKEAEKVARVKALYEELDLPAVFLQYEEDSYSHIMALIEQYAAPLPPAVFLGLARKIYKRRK

[2] = target: T2, Farnesyl pyrophosphate synthase (Homo sapiens) (UniProt P14324); test: Inhibition of human FPPS at 10 uM
T2 sequence (whole entry): T1 sequence (P14324 whole entry)
Outline: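 Single fixed-concentration screen in the human FPPS enzyme inhibition assay, run alongside two known bisphosphonate inhibitors as positive controls.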

Rattus norvegicus = test: Reduction in hypercalcemia in sc dosed rat; format: functional; conditions: read-out: MED

SMILES | IC50 [1] [µM] | inhibition [2] | minimal effective dose (Rattus norvegicus) [mg/kg]
CC(C)C(C)c1[nH]c2ccccc2c1CC(P(=O)(O)O)P(=O)(O)O (centres undefined) | – | Active | –
O=P(O)(O)C(O)(Cc1cnc2ccccn12)P(=O)(O)O [MINODRONIC ACID] | – | – | 0.03
CC(c1[nH]c2ccccc2c1CC(P(=O)(O)O)P(=O)(O)O)C1CCCC1 (centres undefined) | – | Active | –
Cn1c(NCC(P(=O)(O)O)P(=O)(O)O)nc2cccnc21 | – | inactive | –
O.O=P(O)(O)C(O)(Cn1ccnc1)P(=O)(O)O [ZOLEDRONIC ACID] | – | – | 0.03
CC(C)n1cc(CC(P(=O)(O)O)P(=O)(O)O)c2ccccc21 | – | Active | –

Now from value to molecule, other results behind:

IC50 [1] [µM] | inhibition [2] | SMILES | minimal effective dose (Rattus norvegicus) [mg/kg]
1.1 | Active | CC(C)C(C)c1[nH]c2ccc(-c3ccccc3)cc2c1CC(P(=O)(O)O)P(=O)(O)O (centres undefined) | –
– | Active | Cc1c(CC(P(=O)(O)O)P(=O)(O)O)c2ccccc2n1C | –
– | Active | CCn1cc(CC(P(=O)(O)O)P(=O)(O)O)c2ccccc21 | –
– | Active | Cn1c(NCC(P(=O)(O)O)P(=O)(O)O)nc2ncccc21 | –
– | Active | Cc1[nH]c2ccccc2c1CC(P(=O)(O)O)P(=O)(O)O | –
– | Active | CC(C)(C)c1[nH]c2ccccc2c1CC(P(=O)(O)O)P(=O)(O)O | –
– | Active | Cn1cc(CC(P(=O)(O)O)P(=O)(O)O)c2ccccc21 | –
